Test results from paper PMC3949125 (Proteins, 2013).

Assays:
[1] = target: human BCL2 (residues 1–218) (Homo sapiens, UniProt P10415); test: Isothermal titration calorimetry of BECN1 BH3D-derived peptides binding to BCL2; details: ITC, 25°C, pH 7.5
In short: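 Soluble human BCL2 (1–218, C-terminal transmembrane helix removed) and synthetic BH3D-derived peptides (HPLC-purified >95%, mass confirmed by electrospray MS) were co-dialysed against 50 mM HEPES pH 7.5, 150 mM NaCl, 2 mM β-mercaptoethanol. BCL2 sat in the cell and peptide was titrated in at 25°C over 25 injections. Kd came from fitting an independent binding model.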

[2] = target: Soluble human BCL2 (residues 1-218), lacking the C-terminal transmembrane helix (human, UniProt P10415 1-218); test: ITC
Soluble human BCL2 (residues 1-218), lacking the C-terminal transmembrane helix, sequence (P10415 1-218): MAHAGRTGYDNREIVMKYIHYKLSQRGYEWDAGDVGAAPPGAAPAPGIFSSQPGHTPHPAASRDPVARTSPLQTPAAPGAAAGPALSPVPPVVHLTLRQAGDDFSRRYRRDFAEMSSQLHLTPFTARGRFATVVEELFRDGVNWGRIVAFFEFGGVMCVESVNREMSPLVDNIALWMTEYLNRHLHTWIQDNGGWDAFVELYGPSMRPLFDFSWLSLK

human BCL2 (residues 1–218), sequence (P10415 1-218): as above

F123A: BECN1 BH3D-derived peptide with Ala substitution of F123 (DGGTMENLSRRLKVTGDLADIMSGQT) [Mutant F123A]
Binding to BCL2 (in words) [1]: abolished

L112A: BECN1 BH3D-derived peptide with Ala substitution of L112 (DGGTMENASRRLKVTGDLFDIMSGQT) [Mutant L112A]
Binding to BCL2 (in words) [1]: abolished

L116A: BECN1 BH3D-derived peptide with Ala substitution of L116 (DGGTMENLSRRAKVTGDLFDIMSGQT) [Mutant L116A]
Binding to BCL2 (in words) [1]: abolished

G120E+D121A: BECN1 BH3D-derived peptide with double G120E+D121A substitution (DS) (DGGTMENLSRRLKVTEALFDIMSGQT)
Binding to BCL2 (in words) [1]: abolished | Binding to BCL2 (in words) ([1]; listed as DS BH3D): does not bind

DGGTMENLSRRLKVTGDLFDIMSGQT [human BECN1 BH3D peptide (residues 105-130)]
Kd [2]: 10.4 ± 3.5 µM | dH [2]: -4.25 ± 1.55 kcal/mol

DGGTMENLSRRLQVTGDLFDIMSGQT (peptide, UniProt Q14457 105-130, looked up) [K117Q BECN1 BH3D peptide]
dH [2]: -5.11 ± 1.1 kcal/mol

DGGTAENLSRRLKVTGDLFDIMSGQT (peptide, UniProt Q14457 105-130, looked up) [M109A BECN1 BH3D peptide]
dH [2]: -3.78 ± 0.693 kcal/mol
